ChEMBL document CHEMBL3627667, “Novel halogenated 3-deazapurine, 7-deazapurine and alkylated 9-deazapurine derivatives of L-ascorbic or imino-L-ascorbic acid: Synthesis, antitumour and antiviral activity evaluations” (Eur J Med Chem, 2015)

What was measured:
HeLa [1] = experiment: Antiproliferative activity against human HeLa cells incubated for 72 hrs by MTT assay; format: functional, cell-based
In short: (§1)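 Cells seeded at 5000 per well on day 0. Test agents added in five 10-fold dilutions (0.01–100 μM) for a further 72 h, with DMSO ≤0.1% as solvent control. Growth was read by MTT and absorbance converted to percentage growth against untreated cells on the same plate. IC50 came from linear regression on dose–response curves. Quadruplicate points, three independent experiments.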

SW-620 = experiment: Antiproliferative activity against human SW620 cells incubated for 72 hrs by MTT assay; format: functional, cell-based; in short: as §1
Coxsackievirus B4 = experiment: Antiviral activity against Coxsackievirus B4 expressed in African green monkey Vero cells assessed as reduction in cytopathogenicity; format: functional, organism-based; settings: Enterovirus B
In short: (§2)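 Confluent Vero monolayers were inoculated with 100 CCID50 of virus in the presence of 5-fold serial compound dilutions. Cytopathicity was scored once it was complete in untreated infected controls. EC50 is the concentration giving 50% reduction of virus-induced cytopathogenicity.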

Human alphaherpesvirus 3 [2] = experiment: Antiviral activity against Varicella zoster virus Oka expressed in HEL cells assessed as reduction in plaque formation incubated for 5 days; format: functional, organism-based; settings: Human alphaherpesvirus 3, Oka, 120 h
In short: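 Confluent HEL cells were inoculated at 20 PFU per well of VZV. Residual virus was removed after 2 h, then compound dilutions were added in duplicate. EC50 is the concentration reducing plaque formation by 50% versus untreated controls after 5 days.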

[3] = tested on: Mammalian orthoreovirus 1; experiment: Antiviral activity against Reovirus 1 expressed in African green monkey Vero cells assessed as reduction in cytopathogenicity; format: functional, cell-based; settings: Mammalian orthoreovirus 1, Vero; in short: as §2
[4] = Antiproliferative activity against human MIAPaCa2 cells incubated for 72 hrs by MTT assay; format: functional, cell-based, MIA PaCa-2; in short: as §1
[5] = Antiproliferative activity against mouse L1210/0 cells incubated for 72 hrs by MTT assay; format: functional, cell-based; in short: as §1
[6] = Antiproliferative activity against human CEM/0 cells incubated for 72 hrs by MTT assay; format: functional, cell-based, CCRF-CEM; in short: as §1
Sindbis virus = experiment: Antiviral activity against Sindbis virus expressed in African green monkey Vero cells assessed as reduction in cytopathogenicity; format: functional, organism-based; in short: as §2
[7] = Cytotoxicity against African green monkey Vero cells assessed as alteration in cell morphology by microscopy; format: cell-based; settings: chlorocebus sabaeus
In short: (§3)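 MCC is the compound concentration causing a microscopically visible alteration of cell morphology in the cultures used for the antiviral assays.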

Punta Toro virus = experiment: Antiviral activity against Punta Toro virus expressed in African green monkey Vero cells assessed as reduction in cytopathogenicity; format: functional, organism-based; in short: as §2
Human respirovirus 3 = experiment: Antiviral activity against Parainfluenza virus 3 expressed in African green monkey Vero cells assessed as reduction in cytopathogenicity; format: functional, organism-based; settings: Human respirovirus 3, Vero; in short: as §2
Human alphaherpesvirus 3 [8] = experiment: Antiviral activity against thymidine kinase deficient Varicella zoster virus 07-1 expressed in HEL cells assessed as reduction in plaque formation incubated for 5 days; format: functional, organism-based; settings: Human alphaherpesvirus 3, 07-1, HEL, 120 h
In short: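 Confluent HEL cells in 96-well plates inoculated with TK-deficient VZV strain 07-1 at 20 PFU per well; residual virus removed after 2 h, then varying compound concentrations added in duplicate. EC50 = concentration reducing viral plaque formation by 50% versus untreated controls after 5 days.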

HepG2 = experiment: Antiproliferative activity against human HepG2 cells incubated for 72 hrs by MTT assay; format: functional, cell-based; in short: as §1
Human betaherpesvirus 5 [9] = experiment: Antiviral activity against Human cytomegalovirus AD169 expressed in HEL cells assessed as reduction in plaque formation incubated for 7 days by Giemsa stain based microscopy; format: functional, organism-based; settings: Human betaherpesvirus 5, AD169, HEL, 168 h
In short: (§4)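 Confluent HEL fibroblasts were infected at 100 PFU per well. After 2 h, residual virus was removed and compound-containing medium added, in duplicate. After 7 days at 37 °C, cells were ethanol-fixed, Giemsa-stained and examined microscopically. EC50 was read from graphic plots of % cytopathogenicity versus concentration.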

[10] = Cytotoxicity against human HEL cells assessed as alteration in cell morphology incubated for 3 days by microscopy; format: cell-based; in short: as §3
HEL = experiment: Cytotoxicity against human HEL cells assessed as cell growth reduction incubated for 3 days; format: cell-based; settings: 72 h
In short: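 HEL cells were seeded at 5 × 10^3 per well and allowed to proliferate for 24 h before compound-containing medium was added. After 3 days at 37 °C, cells were counted with a Coulter counter. CC50 (50% reduction of proliferation versus untreated controls) was estimated from graphic plots.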

HeLa [11] = experiment: Cytotoxicity against human HeLa cells assessed as cell growth reduction incubated for 3 days; format: cell-based; settings: 72 h
Human betaherpesvirus 5 [12] = experiment: Antiviral activity against Human cytomegalovirus Davis expressed in HEL cells assessed as reduction in plaque formation incubated for 7 days by Giemsa stain based microscopy; format: functional, organism-based; settings: Human betaherpesvirus 5, Davis, 168 h; in short: as §4

Row | SMILES | IC50 (HeLa [1]; Homo sapiens, HeLa, 72 h) | IC50 (SW-620; Homo sapiens, SW-620, 72 h) | IC50 ([4]; Homo sapiens, MIA PaCa-2, 72 h) | IC50 ([5]; Mus musculus, L1210/0, 72 h) | IC50 ([6]; Homo sapiens, CCRF-CEM, 72 h) | IC50 (HepG2; Homo sapiens, HepG2, 72 h) | further results
1 | O=C1O/C(=C\Cn2cnc3ccn(C/C=C4\OC(=O)C(OCc5ccccc5)=C4OCc4ccccc4)c3c2=O)C(OCc2ccccc2)=C1OCc1ccccc1 | 5.6 µM | 47.2 µM | 26.2 µM | 4.5 µM | 19 µM | > 100 µM | EC50 (Coxsackievirus B4): > 20 µM; EC50 (Human alphaherpesvirus 3 [2]): 13.8 µM; EC50 [3]: > 20 µM; EC50 (Sindbis virus): > 20 µM; MCC [7]: ≥ 20 µM; EC50 (Punta Toro virus): 6.7 µM; EC50 (Human respirovirus 3): > 20 µM; EC50 (Human alphaherpesvirus 3 [8]): 7.6 µM
2 | COc1nc(OC)c2c(ccn2CCC2(O)NC(=O)C(OCc3ccccc3)=C2OCc2ccccc2)n1 (configuration not stated) | – | – | – | – | 87 µM | > 100 µM | –
3 | O=C1O/C(=C\Cn2cnc3c(F)nc(F)c(Cl)c32)C(OCc2ccccc2)=C1OCc1ccccc1 | > 100 µM | 55 µM | 78 µM | – | – | > 100 µM | EC50 (Coxsackievirus B4): 14.5 µM; EC50 [3]: > 20 µM; EC50 (Human betaherpesvirus 5 [9]): 44.7 µM; EC50 (Sindbis virus): > 20 µM; MCC [7]: ≥ 20 µM; EC50 (Punta Toro virus): 12 µM; MCC at 72 h [10]: > 100 µM; EC50 (Human respirovirus 3): > 20 µM; CC50 (HEL): ≥ 100 µM; Activity (HeLa [11]): Non-toxic; EC50 (Human betaherpesvirus 5 [12]): 44.7 µM
4 | O=C1NC(O)(CCn2cnc3ccnc(Cl)c32)C(OCc2ccccc2)=C1OCc1ccccc1 (configuration not stated) | 21 µM | > 100 µM | 60 µM | – | – | > 100 µM | –
5 | O=C1NC(O)(CCn2cnc3cncc(Br)c32)C(OCc2ccccc2)=C1OCc1ccccc1 (configuration not stated) | 77 µM | > 100 µM | 48.7 µM | 50 µM | 25 µM | 66.5 µM | –
6 | Nc1nc(F)c(Cl)c2c1ncn2CCC1(O)NC(=O)C(OCc2ccccc2)=C1OCc1ccccc1 (configuration not stated) | 39 µM | 59 µM | > 100 µM | – | – | > 100 µM | –
7 | O=C1NC(O)(/C=C\n2cc(I)c3c(Cl)ncnc32)C(OCc2ccccc2)=C1OCc1ccccc1 (configuration not stated) | > 250 µM | 46.9 µM | 22.6 µM | > 250 µM | > 250 µM | 32.4 µM | –
8 | O=C1O/C(=C\Cn2cnc3cc[nH]c3c2=O)C(OCc2ccccc2)=C1OCc1ccccc1 | 27 µM | > 100 µM | > 100 µM | 28 µM | 16 µM | > 100 µM | –
9 | O=C1NC(O)(CCn2cnc3cc[nH]c3c2=O)C(OCc2ccccc2)=C1OCc1ccccc1 (configuration not stated) | 92 µM | 90.7 µM | 36.6 µM | 107 µM | 87 µM | > 100 µM | –
10 | O=C1O/C(=C\Cn2cnc3cncc(Br)c32)C(OCc2ccccc2)=C1OCc1ccccc1 (mixture of isomers) | 15 µM | 32.9 µM | 22.6 µM | 6.8 µM | 5.7 µM | 46.9 µM | –
11 | COc1nc(OC)c2c(ccn2C/C=C2\OC(=O)C(OCc3ccccc3)=C2OCc2ccccc2)n1 (mixture of isomers) | 12 µM | 47.1 µM | 33.9 µM | 4.7 µM | 4.1 µM | > 100 µM | EC50 (Human betaherpesvirus 5 [9]): 4.99 µM; MCC at 72 h [10]: ≥ 20 µM; CC50 (HEL): 36.6 µM; EC50 (Human betaherpesvirus 5 [12]): 1.99 µM
12 | O=C1O/C(=C\Cn2cnc3ccnc(Cl)c32)C(OCc2ccccc2)=C1OCc1ccccc1 (mixture of isomers) | > 100 µM | > 100 µM | > 100 µM | – | – | > 100 µM | –
13 | O=C1O/C(=C\Cn2cnc3c(Cl)c(F)nc(F)c32)C(O)=C1O (mixture of isomers) | > 100 µM | > 100 µM | > 100 µM | – | – | > 100 µM | –
14 | O=C1O/C(=C\Cn2cc(I)c3c(Cl)ncnc32)C(OCc2ccccc2)=C1OCc1ccccc1 (mixture of isomers) | 65 µM | > 100 µM | 33.3 µM | 128 µM | > 250 µM | > 100 µM | –
15 | O=C1NC(O)(CCn2cnc3ccn(CCC4(O)NC(=O)C(OCc5ccccc5)=C4OCc4ccccc4)c3c2=O)C(OCc2ccccc2)=C1OCc1ccccc1 (stereo in doubt; 18) | 17 µM | – | 5.7 µM | 4.4 µM | – | > 100 µM | IC50 (SW-620; sw-620): 69.9 µM; IC50 ([6]; ccrf-cem): 15 µM
16 | O=C1NC(O)(CCn2cnc3ccn(CCC4(O)NC(=O)C(OCc5ccccc5)=C4OCc4ccccc4)c3c2=O)C(OCc2ccccc2)=C1OCc1ccccc1 (stereo in doubt; 19) | – | – | – | – | – | – | IC50 (HeLa [1]; hela): 18 µM; IC50 (SW-620; sw-620): 30.5 µM; IC50 ([4]; mia paca-2): 4.4 µM; IC50 ([5]; l1210/0): 7.6 µM; IC50 ([6]; ccrf-cem): 4.9 µM; IC50 (HepG2; hepg2): 52 µM
17 | Nc1ncnc2c1ncn2C[C@H](O)CO [(S)-DHPA] | – | – | – | – | – | – | EC50 (Coxsackievirus B4): > 250 µM; EC50 [3]: > 250 µM; EC50 (Sindbis virus): > 250 µM; MCC [7]: > 250 µM; EC50 (Punta Toro virus): > 250 µM; EC50 (Human respirovirus 3): > 250 µM
18 | Nc1ccn(C[C@@H](CO)OCP(=O)(O)O)c(=O)n1 [CIDOFOVIR] | – | – | – | – | – | – | EC50 (Human betaherpesvirus 5 [9]): 0.61 µM; MCC at 72 h [10]: > 300 µM; CC50 (HEL): 153 µM; EC50 (Human betaherpesvirus 5 [12]): 0.51 µM
19 | O=c1[nH]cc(F)c(=O)[nH]1 [FLUOROURACIL] | 66.5 µM | 0.79 µM | – | – | – | 55.2 µM | –
20 | Nc1nc(O)c2ncn(COC(CO)CO)c2n1 [GANCICLOVIR] | – | – | – | – | – | – | EC50 (Human betaherpesvirus 5 [9]): 6.12 µM; MCC at 72 h [10]: > 350 µM; CC50 (HEL): 328 µM; EC50 (Human betaherpesvirus 5 [12]): 4.72 µM
21 | NC(=O)c1ncn([C@@H]2O[C@H](CO)[C@@H](O)[C@H]2O)n1 [RIBAVIRIN] | – | – | – | – | – | – | EC50 (Coxsackievirus B4): > 250 µM; EC50 [3]: > 250 µM; EC50 (Sindbis virus): > 250 µM; MCC [7]: > 250 µM; EC50 (Human respirovirus 3): 73.5 µM
